Screening data deposited in PubChem by The Scripps Research Institute Molecular Screening Center.
Most compounds without a hit are left out; they make up all but 1.8% or so of the library.
CHRM5 antagonist: CHRM5 antagonism in calcium assay | inhibition, % at 3 µM | CHO-hM5 cells, Fluo-8 calcium fluorescence, ACh EC80 | 0.59% of 360,000 active | P08912;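 active means inhibition above a per-plate cutoff, the mean of that plate's test compounds plus 3 SD, cut at about 27% in these data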;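 further: 0% = acetylcholine EC80 with DMSO and 100% = DMSO without agonist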
Target sequence (P08912 whole entry, looked up): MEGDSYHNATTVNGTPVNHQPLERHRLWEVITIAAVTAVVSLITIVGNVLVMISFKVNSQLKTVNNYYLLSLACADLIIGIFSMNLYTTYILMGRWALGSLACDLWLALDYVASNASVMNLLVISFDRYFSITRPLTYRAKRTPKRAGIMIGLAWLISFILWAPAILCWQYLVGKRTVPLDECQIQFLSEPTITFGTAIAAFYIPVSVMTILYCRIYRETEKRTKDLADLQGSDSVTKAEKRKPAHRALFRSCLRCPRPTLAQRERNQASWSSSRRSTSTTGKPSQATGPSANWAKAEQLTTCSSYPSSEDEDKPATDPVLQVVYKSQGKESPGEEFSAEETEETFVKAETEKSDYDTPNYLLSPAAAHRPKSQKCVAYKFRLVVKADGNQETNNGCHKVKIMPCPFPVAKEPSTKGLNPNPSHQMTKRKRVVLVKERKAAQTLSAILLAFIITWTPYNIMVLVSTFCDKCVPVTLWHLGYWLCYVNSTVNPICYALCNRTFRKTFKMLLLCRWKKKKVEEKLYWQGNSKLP
M4 antag: CHRM4 antagonism in calcium assay | P08173 | CHO-hM4 cells, ACh EC80, Fluo-8 calcium fluorescence | inhibition, % at 3 µM | 0.73% of 360,000 active;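 active means inhibition above its plate's cutoff, the mean inhibition of sample wells plus 3 SD, cut at about 27% in these data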;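 further: 0% = acetylcholine EC80 with DMSO and 100% = DMSO without agonist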
CHRM4 PAM: CHRM4 positive allosteric modulation. activation, % at 3 µM. 0.4% of 360,000 active. CHO-K1 hM4/Gqi5, Fluo-8 calcium fluorescence, ACh EC20; 0% = ACh EC20, 100% = maximal ACh;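 active means activation above its plate's cutoff, the mean activation of sample wells plus 3 SD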
M5 PAM: CHRM5 positive allosteric modulation; P08912; CHO-K1 hM5, Fluo-8 calcium, ACh EC20 PAM; 0% = ACh EC20, 100% = ACh EC100; activation, % at 3 µM; 0.3% of 360,000 active; AID 624038;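 active means activation above the run cutoff, the mean activation of all test compounds plus 3 SD, cut at about 18% in these data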
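System – CHO-K1 hM5 cells · Compound – 3 µM, single dose · Incubation – compound preincubation 140 s before EC20 acetylcholine addition · Technique – Fluo-8 calcium fluorescence · Measure – Max/basal fluorescence ratio as % of EC20–EC100 ACh window · Benchmarks – low control EC20 acetylcholine (0%), high control EC100 acetylcholine (100%) · Replication – singlicate, one well per test compound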
M4 ag: agonists of human muscarinic M4 receptor (CHRM4) | 0.14% of 360,000 active | activation, % at 3 µM | P08173 | CHO-K1 hM4/Gqi5, Fluo-8 calcium fluorescence; vehicle 0%, full acetylcholine response 100% | AID 624127;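 active means activation above the run mean over all test wells plus 3 SD, cut at about 32% in these data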;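 further: peak over basal fluorescence ratio per well then scaled between controls; 0% = DMSO wells and 100% = acetylcholine at EC100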
M5 ag: agonists of human muscarinic M5 receptor (CHRM5) | P08912 | AID 624037 | CHO-K1 hM5 cells, Fluo-8 calcium fluorescence; 0% DMSO wells, 100% maximal acetylcholine response | activation, % at 3 µM | 0.19% of 360,000 active;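 active means activation above the run's mean over test compounds plus 3 SD, cut at about 23% in these data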;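 further: signal is peak over basal fluorescence ratio across the kinetic read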
The depositor's hits bear a star.

Cn1cccc1/C=N/n1c(-c2ccco2)n[nH]c1=S was read as CHRM5 antagonist 1, M4 antag -1, CHRM4 PAM 2, M5 PAM -2, M4 ag 1 and M5 ag -1.
`CCN(CC)C(=O)Cn1cc(C(=O)C(=O)N(C)C2CCN(C)CC2)c2ccccc21` gave CHRM5 antagonist 6, M4 antag -4, CHRM4 PAM 17*, M5 PAM 2, M4 ag 0 and M5 ag -4.
For CCc1ccc(N/C(SCc2cccc(F)c2)=C(/C#N)C(=O)NCc2ccco2)cc1 the results were CHRM5 antagonist 7, M4 antag 5, CHRM4 PAM -6, M5 PAM -1, M4 ag 1 and M5 ag 0.
O=C(Nc1ccc2c(c1)OCCO2)Nc1ccc2c(c1)OCO2 was read as CHRM5 antagonist 2, M4 antag -4, CHRM4 PAM -3, M5 PAM -9, M4 ag 4 and M5 ag -1.
`CC1CCN(Cc2ccc(NC(=O)CC3Oc4ccccc4NC3=O)cc2)CC1` (stereo unspecified) gave CHRM5 antagonist 37*, M4 antag 97*, CHRM4 PAM -14, M5 PAM -25, M4 ag 2 and M5 ag -6.
For COC(=O)C(NC(C)=O)(Nc1ccc(C)cn1)C(F)(F)F (stereo unspecified) the results were CHRM5 antagonist 0, M4 antag -10, CHRM4 PAM 6, M5 PAM 7, M4 ag 0 and M5 ag -8.
CN(C)c1c(F)cc(C(=O)NCc2ccccc2)cc1F was read as CHRM5 antagonist 7, M4 antag -6, CHRM4 PAM 6, M5 PAM -1, M4 ag 1 and M5 ag -2.
Screening CCN1CCN(C(=O)c2cc3c(OC)c(OC)c(OC)cc3[nH]2)CC1 returned CHRM5 antagonist 24, M4 antag 61*, CHRM4 PAM -19, M5 PAM -6, M4 ag 0 and M5 ag -3.
For Cc1ccc(/C=N/N2CCN(Cc3ccccc3)CC2)o1 the results were CHRM5 antagonist 5, M4 antag 9, CHRM4 PAM 1, M5 PAM -3, M4 ag 1 and M5 ag -5.
`CC1=NNC(=O)/C1=C\c1cn(-c2ccccc2)nc1-c1ccccc1` gave CHRM5 antagonist 32*, M4 antag 39*, CHRM4 PAM -18, M5 PAM 6, M4 ag 12 and M5 ag 28*.
For COc1ccc(NC(=O)Nc2cccc3c2O[C@H](CN(C)C(=O)Nc2c(C)noc2C)[C@@H](C)CN([C@H](C)CO)C3=O)cc1 the results were CHRM5 antagonist -1, M4 antag -4, CHRM4 PAM 11, M5 PAM 5, M4 ag 1 and M5 ag 2.
`O=S(=O)(Nc1ccc(Cc2ccncc2)cc1)c1ccc(Cl)c(Cl)c1` gave CHRM5 antagonist 7, M4 antag 34*, CHRM4 PAM -33, M5 PAM -21, M4 ag 8 and M5 ag -7.
Screening CCN1CCN(CC(=O)N2c3ccccc3Sc3ccccc32)CC1 returned CHRM5 antagonist 5, M4 antag 31*, CHRM4 PAM -15, M5 PAM -19, M4 ag 2 and M5 ag -8.
For CCOc1ccc(NC(=O)Cc2ccc(S(=O)(=O)N3CCCCC3)cc2)cc1OCC the results were CHRM5 antagonist 4, M4 antag -25, CHRM4 PAM -3, M5 PAM 1, M4 ag 2 and M5 ag 0.
Screening CCCN(Cc1nnc(-c2ccccc2Cl)o1)C(=O)c1cc([N+](=O)[O-])cc([N+](=O)[O-])c1 returned CHRM5 antagonist 11, M4 antag -14, CHRM4 PAM 6, M5 PAM -7, M4 ag 3 and M5 ag -4.
COC(=O)c1c(-c2ccc(OC)c(OC)c2)csc1N was read as CHRM5 antagonist -4, M4 antag -18, CHRM4 PAM 7, M5 PAM 44*, M4 ag 4 and M5 ag -3.
